# Measurements as given in ChEMBL document CHEMBL2375313, “Synthesis, in vitro antitumor evaluation and DNA-binding study of novel tetrahydroquinolines and some derived tricyclic and tetracyclic ring systems” (Eur J Med Chem, 2013).
# Columns and labels:
# Type in all cases: functional
# HOP-92 = assay: Cytotoxicity against human HOP92 cells assessed as growth inhibition at 10 uM after 48 hrs by sulphorhodamine B assay; conditions: HOP-92, 48 h, read-out: GI
# Method in brief: (§1)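 NCI-60 one-dose screen per the NCI Drug Evaluation Branch protocol. Cells given a single 10 µM concentration with 48 h continuous exposure. Growth estimated by sulphorhodamine B protein assay. Result expressed as percentage growth inhibition relative to untreated growth.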
# NCI-H23 = assay: Cytotoxicity against human NCI-H23 cells assessed as growth inhibition at 10 uM after 48 hrs by sulphorhodamine B assay; conditions: NCI-H23, 48 h, read-out: GI; method in brief: as §1
# [1] = Cytotoxicity against human EKVX cells assessed as growth inhibition at 10 uM after 48 hrs by sulphorhodamine B assay; conditions: read-out: GI; method in brief: as §1
# A549 = assay: Cytotoxicity against human A549 cells assessed as growth inhibition at 10 uM after 48 hrs by sulphorhodamine B assay; conditions: A549, 48 h, read-out: GI; method in brief: as §1
# NCI/ADR-RES = assay: Cytotoxicity against human NCI/ADR-RES cells assessed as growth inhibition at 10 uM after 48 hrs by sulphorhodamine B assay; conditions: read-out: GI; method in brief: as §1
# SNB-75 = assay: Cytotoxicity against human SNB75 cells assessed as growth inhibition at 10 uM after 48 hrs by sulphorhodamine B assay; conditions: SNB-75, 48 h, read-out: GI; method in brief: as §1
# U-251 = assay: Cytotoxicity against human U251 cells assessed as growth inhibition at 10 uM after 48 hrs by sulphorhodamine B assay; conditions: U-251, 48 h, read-out: GI; method in brief: as §1
# SNB-19 = assay: Cytotoxicity against human SNB19 cells assessed as growth inhibition at 10 uM after 48 hrs by sulphorhodamine B assay; conditions: SNB-19, 48 h, read-out: GI; method in brief: as §1
# SF-295 = assay: Cytotoxicity against human SF295 cells assessed as growth inhibition at 10 uM after 48 hrs by sulphorhodamine B assay; conditions: SF-295, 48 h, read-out: GI; method in brief: as §1
# DU-145 = assay: Cytotoxicity against human DU145 cells assessed as growth inhibition at 10 uM after 48 hrs by sulphorhodamine B assay; conditions: DU-145, 48 h, read-out: GI; method in brief: as §1
# SF-268 = assay: Cytotoxicity against human SF268 cells assessed as growth inhibition at 10 uM after 48 hrs by sulphorhodamine B assay; conditions: SF-268, 48 h, read-out: GI; method in brief: as §1
# PC-3 = assay: Cytotoxicity against human PC3 cells assessed as growth inhibition at 10 uM after 48 hrs by sulphorhodamine B assay; conditions: PC-3, 48 h, read-out: GI; method in brief: as §1
# UACC-62 = assay: Cytotoxicity against human UACC62 cells assessed as growth inhibition at 10 uM after 48 hrs by sulphorhodamine B assay; conditions: UACC-62, 48 h, read-out: GI; method in brief: as §1
# SK-MEL-2 = assay: Cytotoxicity against human SK-MEL-2 cells assessed as growth inhibition at 10 uM after 48 hrs by sulphorhodamine B assay; conditions: SK-MEL-2, 48 h, read-out: GI; method in brief: as §1
# SK-MEL-5 = assay: Cytotoxicity against human SK-MEL-5 cells assessed as growth inhibition at 10 uM after 48 hrs by sulphorhodamine B assay; conditions: SK-MEL-5, 48 h, read-out: GI; method in brief: as §1
# M14 = assay: Cytotoxicity against human M14 cells assessed as growth inhibition at 10 uM after 48 hrs by sulphorhodamine B assay; conditions: M14, 48 h, read-out: GI; method in brief: as §1
# LOX IMVI = assay: Cytotoxicity against human LOXIMVI cells assessed as growth inhibition at 10 uM after 48 hrs by sulphorhodamine B assay; conditions: read-out: GI; method in brief: as §1
# UO-31 = assay: Cytotoxicity against human UO31 cells assessed as growth inhibition at 10 uM after 48 hrs by sulphorhodamine B assay; conditions: UO-31, 48 h, read-out: GI; method in brief: as §1
# CAKI-1 = assay: Cytotoxicity against human Caki1 cells assessed as growth inhibition at 10 uM after 48 hrs by sulphorhodamine B assay; conditions: CAKI-1, 48 h, read-out: GI; method in brief: as §1
# RXF 393 = assay: Cytotoxicity against human RXF393 cells assessed as growth inhibition at 10 uM after 48 hrs by sulphorhodamine B assay; conditions: RXF 393, 48 h, read-out: GI; method in brief: as §1
# ACHN = assay: Cytotoxicity against human ACHN cells assessed as growth inhibition at 10 uM after 48 hrs by sulphorhodamine B assay; conditions: read-out: GI; method in brief: as §1
# SR = assay: Cytotoxicity against human SR cells assessed as growth inhibition at 10 uM after 48 hrs by sulphorhodamine B assay; conditions: read-out: GI; method in brief: as §1
# A498 = assay: Cytotoxicity against human A498 cells assessed as growth inhibition at 10 uM after 48 hrs by sulphorhodamine B assay; conditions: A498, 48 h, read-out: GI; method in brief: as §1
# RPMI-8226 = assay: Cytotoxicity against human RPMI8226 cells assessed as growth inhibition at 10 uM after 48 hrs by sulphorhodamine B assay; conditions: RPMI-8226, 48 h, read-out: GI; method in brief: as §1
# MOLT-4 = assay: Cytotoxicity against human MOLT4 cells assessed as growth inhibition at 10 uM after 48 hrs by sulphorhodamine B assay; conditions: MOLT-4, 48 h, read-out: GI; method in brief: as §1
# K562 = assay: Cytotoxicity against human K562 cells assessed as growth inhibition at 10 uM after 48 hrs by sulphorhodamine B assay; conditions: K562, 48 h, read-out: GI; method in brief: as §1
# HL-60(TB) = assay: Cytotoxicity against human HL-60(TB) cells assessed as growth inhibition at 10 uM after 48 hrs by sulphorhodamine B assay; conditions: HL-60, 48 h, read-out: GI
# Method in brief: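 NCI-60 one-dose primary screen run to the Drug Evaluation Branch protocol. Cells are exposed to a single 10 µM concentration for 48 h continuously, and growth is read by SRB protein assay. Data are reported as percent growth of treated cells, expressed as % growth inhibition.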
# SK-OV-3 = assay: Cytotoxicity against human SKOV3 cells assessed as growth inhibition at 10 uM after 48 hrs by sulphorhodamine B assay; conditions: SK-OV-3, 48 h, read-out: GI; method in brief: as §1
# CCRF-CEM = assay: Cytotoxicity against human CCRF-CEM cells assessed as growth inhibition at 10 uM after 48 hrs by sulphorhodamine B assay; conditions: read-out: GI; method in brief: as §1
# OVCAR-5 = assay: Cytotoxicity against human OVCAR5 cells assessed as growth inhibition at 10 uM after 48 hrs by sulphorhodamine B assay; conditions: OVCAR-5, 48 h, read-out: GI; method in brief: as §1
# OVCAR-4 = assay: Cytotoxicity against human OVCAR4 cells assessed as growth inhibition at 10 uM after 48 hrs by sulphorhodamine B assay; conditions: OVCAR-4, 48 h, read-out: GI; method in brief: as §1
# IGROV-1 = assay: Cytotoxicity against human IGROV1 cells assessed as growth inhibition at 10 uM after 48 hrs by sulphorhodamine B assay; conditions: IGROV-1, 48 h, read-out: GI; method in brief: as §1
# T47D = assay: Cytotoxicity against human T47D cells assessed as growth inhibition at 10 uM after 48 hrs by sulphorhodamine B assay; conditions: read-out: GI; method in brief: as §1
# Hs-578T = assay: Cytotoxicity against human Hs578T cells assessed as growth inhibition at 10 uM after 48 hrs by sulphorhodamine B assay; conditions: read-out: GI; method in brief: as §1
# NCI-H522 = assay: Cytotoxicity against human NCI-H522 cells assessed as growth inhibition at 10 uM after 48 hrs by sulphorhodamine B assay; conditions: NCI-H522, 48 h, read-out: GI; method in brief: as §1
# HT-29 = assay: Cytotoxicity against human HT-29 cells assessed as growth inhibition at 10 uM after 48 hrs by sulphorhodamine B assay; conditions: HT-29, 48 h, read-out: GI; method in brief: as §1
# MCF7 = assay: Cytotoxicity against human MCF7 cells assessed as growth inhibition at 10 uM after 48 hrs by sulphorhodamine B assay; conditions: MCF7, 48 h, read-out: GI; method in brief: as §1
# MDA-MB-435 = assay: Cytotoxicity against human MDA-MB-435 cells assessed as growth inhibition at 10 uM after 48 hrs by sulphorhodamine B assay; conditions: MDA-MB-435, 48 h, read-out: GI; method in brief: as §1
# HCT-15 = assay: Cytotoxicity against human HCT15 cells assessed as growth inhibition at 10 uM after 48 hrs by sulphorhodamine B assay; conditions: HCT-15, 48 h, read-out: GI; method in brief: as §1
# MDA-MB-468 = assay: Cytotoxicity against human MDA-MB-468 cells assessed as growth inhibition at 10 uM after 48 hrs by sulphorhodamine B assay; conditions: MDA-MB-468, 48 h, read-out: GI; method in brief: as §1
# HCT-116 = assay: Cytotoxicity against human HCT116 cells assessed as growth inhibition at 10 uM after 48 hrs by sulphorhodamine B assay; conditions: HCT-116, 48 h, read-out: GI; method in brief: as §1
structure (smiles),measurement,setting,value
COc1ccc(-c2c3c(nc4nc(C)[nH]c(=O)c24)C(C)CCC3)cc1 (configuration not stated),inhibition of growth at 10 µM,HOP-92,21.3%
same,inhibition of growth at 10 µM,NCI-H23,< 10%
same,inhibition of growth at 10 µM,[1],< 10%
same,inhibition of growth at 10 µM,A549,10%
same,inhibition of growth at 10 µM,NCI/ADR-RES,< 10%
same,inhibition of growth at 10 µM,SNB-75,< 10%
same,inhibition of growth at 10 µM,U-251,< 10%
same,inhibition of growth at 10 µM,SNB-19,< 10%
same,inhibition of growth at 10 µM,SF-295,< 10%
same,inhibition of growth at 10 µM,DU-145,< 10%
same,inhibition of growth at 10 µM,SF-268,< 10%
same,inhibition of growth at 10 µM,PC-3,14.2%
same,inhibition of growth at 10 µM,UACC-62,14.8%
same,inhibition of growth at 10 µM,SK-MEL-2,< 10%
same,inhibition of growth at 10 µM,SK-MEL-5,13.6%
same,inhibition of growth at 10 µM,M14,< 10%
same,inhibition of growth at 10 µM,LOX IMVI,17.3%
same,inhibition of growth at 10 µM,UO-31,< 10%
same,inhibition of growth at 10 µM,CAKI-1,< 10%
same,inhibition of growth at 10 µM,RXF 393,12.5%
same,inhibition of growth at 10 µM,ACHN,11.3%
same,inhibition of growth at 10 µM,SR,46.8%
same,inhibition of growth at 10 µM,A498,< 10%
same,inhibition of growth at 10 µM,RPMI-8226,21.8%
same,inhibition of growth at 10 µM,MOLT-4,23.3%
same,inhibition of growth at 10 µM,K562,11.2%
same,inhibition of growth at 10 µM,HL-60(TB),< 10%
same,inhibition of growth at 10 µM,SK-OV-3,< 10%
same,inhibition of growth at 10 µM,CCRF-CEM,16.5%
same,inhibition of growth at 10 µM,OVCAR-5,11.4%
same,inhibition of growth at 10 µM,OVCAR-4,< 10%
same,inhibition of growth at 10 µM,IGROV-1,< 10%
same,inhibition of growth at 10 µM,T47D,18.2%
same,inhibition of growth at 10 µM,Hs-578T,< 10%
same,inhibition of growth at 10 µM,NCI-H522,22%
same,inhibition of growth at 10 µM,HT-29,< 10%
same,inhibition of growth at 10 µM,MCF7,< 10%
same,inhibition of growth at 10 µM,MDA-MB-435,19%
same,inhibition of growth at 10 µM,HCT-15,11%
same,inhibition of growth at 10 µM,MDA-MB-468,< 10%
same,inhibition of growth at 10 µM,HCT-116,< 10%
CC1CCCc2c1nc(NC(=S)NC(=O)c1ccccc1)c(C#N)c2-c1ccc(Cl)cc1 (configuration not stated),inhibition of growth at 10 µM,HOP-92,38.2%
same,inhibition of growth at 10 µM,NCI-H23,10%
same,inhibition of growth at 10 µM,[1],16.7%
same,inhibition of growth at 10 µM,A549,16%
same,inhibition of growth at 10 µM,NCI/ADR-RES,< 10%
same,inhibition of growth at 10 µM,SNB-75,15.7%
same,inhibition of growth at 10 µM,U-251,20%
same,inhibition of growth at 10 µM,SNB-19,14.1%
same,inhibition of growth at 10 µM,SF-295,17.2%
same,inhibition of growth at 10 µM,DU-145,< 10%
same,inhibition of growth at 10 µM,SF-268,< 10%
same,inhibition of growth at 10 µM,PC-3,20.3%
same,inhibition of growth at 10 µM,UACC-62,25.3%
same,inhibition of growth at 10 µM,SK-MEL-2,10.3%
same,inhibition of growth at 10 µM,SK-MEL-5,17.7%
same,inhibition of growth at 10 µM,M14,< 10%
same,inhibition of growth at 10 µM,LOX IMVI,11.1%
same,inhibition of growth at 10 µM,UO-31,33.2%
same,inhibition of growth at 10 µM,CAKI-1,22.5%
same,inhibition of growth at 10 µM,RXF 393,< 10%
same,inhibition of growth at 10 µM,ACHN,14%
same,inhibition of growth at 10 µM,SR,< 10%
same,inhibition of growth at 10 µM,A498,39%
same,inhibition of growth at 10 µM,RPMI-8226,55%
same,inhibition of growth at 10 µM,MOLT-4,31%
same,inhibition of growth at 10 µM,K562,36.3%
same,inhibition of growth at 10 µM,HL-60(TB),30%
same,inhibition of growth at 10 µM,SK-OV-3,20%
same,inhibition of growth at 10 µM,CCRF-CEM,27.6%
same,inhibition of growth at 10 µM,OVCAR-5,< 10%
same,inhibition of growth at 10 µM,OVCAR-4,21.4%
same,inhibition of growth at 10 µM,IGROV-1,32%
same,inhibition of growth at 10 µM,T47D,38.8%
same,inhibition of growth at 10 µM,Hs-578T,13.8%
same,inhibition of growth at 10 µM,NCI-H522,27.5%
same,inhibition of growth at 10 µM,HT-29,< 10%
same,inhibition of growth at 10 µM,MCF7,12.1%
same,inhibition of growth at 10 µM,MDA-MB-435,< 10%
same,inhibition of growth at 10 µM,HCT-15,11.6%
same,inhibition of growth at 10 µM,MDA-MB-468,14.5%
same,inhibition of growth at 10 µM,HCT-116,20%
